Measurements taken from ChEMBL document CHEMBL1156340 (J Med Chem, 2010).
Converted amounts (≈) assume the structure as drawn.

Columns and labels:
[1] = AUC (0 to 8 h) in BALB/c mouse at 12 mg/kg, po; conditions: plasma
[2] = Plasma clearance in Sprague-Dawley rat at 5 mg/kg, ia; format: ADME, organism-based; parameters: dose 5 mg/kg, route intra-arterial
Method in brief: (§1)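 Single-dose plasma pharmacokinetics with at least 3 animals per study. Tmax comes from oral dosing, and clearance and Vss from the parenteral arm. In rat that arm was given intra-arterially; in mouse, dog and monkey it was intravenous. Bioavailability is absolute, comparing the oral and parenteral arms.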

[3] = Volume of distribution at steady state in Sprague-Dawley rat at 5 mg/kg, ia; format: ADME, organism-based; parameters: dose 5 mg/kg, route intra-arterial; conditions: in vivo, read-out: Vdss
Method in brief: as §1

[4] = Oral bioavailability in BALB/c mouse at 12 mg/kg; format: ADME, organism-based; conditions: in vivo
Method in brief: (§2)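 Single-dose pharmacokinetics in each species by oral and intravenous routes; the rat intravenous arm was given intra-arterially. n ≥ 3 per study. Mouse exposure is reported as AUC0-8h.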

[5] = Half life in dog at 1 mg/kg, iv; format: ADME, organism-based, Canis lupus familiaris; parameters: dose 1 mg/kg, route intravenous; conditions: in vivo
Method in brief: as §2

[6] = Half life in cynomolgus monkey at 1 mg/kg, iv; format: ADME, organism-based, Macaca fascicularis; parameters: dose 1 mg/kg, route intravenous; conditions: in vivo
Method in brief: as §2

[7] = Volume of distribution at steady state in dog at 1 mg/kg, iv; format: ADME, organism-based, Canis lupus familiaris; parameters: dose 1 mg/kg, route intravenous; conditions: in vivo, read-out: Vdss
Method in brief: as §1

[8] = AUC (0 to 8 h) in BALB/c mouse at 6 mg/kg, iv; conditions: plasma
[9] = tested on: Liver microsomes; experiment: Metabolic stability in human liver microsomes assessed as glutathione conjugate at 30 uM in presence of glutathione; format: ADME, Microsome
Method in brief: (§3)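 Liver microsomes (mouse, rat or human) were fortified with 5 mM glutathione and incubated with 30 μM compound, then screened for glutathione conjugates.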

[10] = Tmax in BALB/c mouse at 12 mg/kg, po; format: ADME, organism-based; parameters: dose 12 mg/kg, route oral; conditions: in vivo
Method in brief: as §1

[11] = AUC in cynomolgus monkey at 2 mg/kg, po; format: ADME, organism-based, Macaca fascicularis; parameters: dose 2 mg/kg, route oral; conditions: plasma
Method in brief: (§4)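 Single-dose pharmacokinetic study with at least 3 animals per study; the ia route is intra-arterial administration.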

[12] = tested on: Liver microsomes; experiment: Metabolic stability in rat liver microsomes assessed as glutathione conjugate at 30 uM in presence of glutathione; format: ADME, Microsome
Method in brief: as §3

[13] = Cmax in dog at 2 mg/kg, po; format: ADME, organism-based, Canis lupus familiaris; parameters: dose 2 mg/kg, route oral; conditions: in vivo
Method in brief: as §2

[14] = Cmax in cynomolgus monkey at 2 mg/kg, po; format: ADME, organism-based, Macaca fascicularis; parameters: dose 2 mg/kg, route oral; conditions: in vivo
Method in brief: as §2

[15] = Half life in BALB/c mouse at 6 mg/kg, iv; format: ADME, organism-based; parameters: dose 6 mg/kg, route intravenous; conditions: in vivo
Method in brief: as §2

[16] = Oral bioavailability in cynomolgus monkey at 2 mg/kg, po; format: ADME, organism-based, Macaca fascicularis; conditions: in vivo
Method in brief: as §1

[17] = AUC in cynomolgus monkey at 1 mg/kg, iv; format: ADME, organism-based, Macaca fascicularis; parameters: dose 1 mg/kg, route intravenous; conditions: plasma
Method in brief: as §4

[18] = AUC in dog at 1 mg/kg, iv; format: ADME, organism-based, Canis lupus familiaris; parameters: dose 1 mg/kg, route intravenous; conditions: plasma
Method in brief: as §4

[19] = Tmax in dog at 2 mg/kg, po; format: ADME, organism-based, Canis lupus familiaris; parameters: dose 2 mg/kg, route oral; conditions: in vivo
Method in brief: as §1

[20] = Half life in Sprague-Dawley rat at 5 mg/kg, ia; format: ADME, organism-based; parameters: dose 5 mg/kg, route intra-arterial; conditions: in vivo
Method in brief: as §2

[21] = Cmax in Sprague-Dawley rat at 10 mg/kg, po; format: ADME, organism-based; parameters: dose 10 mg/kg, route oral; conditions: in vivo
Method in brief: as §2

[22] = AUC in Sprague-Dawley rat at 10 mg/kg, po; format: ADME, organism-based; parameters: dose 10 mg/kg, route oral; conditions: plasma
Method in brief: as §4

[23] = Plasma clearance in dog at 1 mg/kg, iv; format: ADME, organism-based, Canis lupus familiaris; parameters: dose 1 mg/kg, route intravenous
Method in brief: as §1

[24] = Volume of distribution at steady state in cynomolgus monkey at 1 mg/kg, iv; format: ADME, organism-based, Macaca fascicularis; parameters: dose 1 mg/kg, route intravenous; conditions: in vivo, read-out: Vdss
Method in brief: as §1

[25] = Plasma clearance in cynomolgus monkey at 1 mg/kg, iv; format: ADME, organism-based, Macaca fascicularis; parameters: dose 1 mg/kg, route intravenous
Method in brief: as §1

[26] = Plasma clearance in BALB/c mouse at 6 mg/kg, iv; format: ADME, organism-based; parameters: dose 6 mg/kg, route intravenous
Method in brief: as §1

[27] = Metabolic stability in mouse liver microsomes assessed as glutathione conjugate at 30 uM in presence of glutathione; format: ADME, Microsome
Method in brief: as §3

[28] = Crystalline aqueous solubility at pH 6.5; format: physicochemical; conditions: aqueous solution
[29] = Oral bioavailability in Sprague-Dawley rat at 10 mg/kg; format: ADME, organism-based; conditions: in vivo
Method in brief: as §1

[30] = Crystalline aqueous solubility at pH 7.9; format: physicochemical; conditions: aqueous solution
[31] = Oral bioavailability in dog at 2 mg/kg, po; format: ADME, organism-based, Canis lupus familiaris; conditions: in vivo
Method in brief: as §1

[32] = AUC in Sprague-Dawley rat at 5 mg/kg, ia; format: ADME, organism-based; parameters: dose 5 mg/kg, route intra-arterial; conditions: plasma
Method in brief: as §4

[33] = Cmax in BALB/c mouse at 12 mg/kg, po; format: ADME, organism-based; parameters: dose 12 mg/kg, route oral; conditions: in vivo
Method in brief: as §2

[34] = Tmax in Sprague-Dawley rat at 10 mg/kg, po; format: ADME, organism-based; parameters: dose 10 mg/kg, route oral; conditions: in vivo
Method in brief: as §1

[35] = Tmax in cynomolgus monkey at 2 mg/kg, po; format: ADME, organism-based, Macaca fascicularis; parameters: dose 2 mg/kg, route oral; conditions: in vivo
Method in brief: as §1

[36] = AUC in dog at 2 mg/kg, po; format: ADME, organism-based, Canis lupus familiaris; parameters: dose 2 mg/kg, route oral; conditions: plasma
Method in brief: as §4

[37] = Volume of distribution at steady state in BALB/c mouse at 6 mg/kg, iv; format: ADME, organism-based; parameters: dose 6 mg/kg, route intravenous; conditions: in vivo, read-out: Vdss
Method in brief: as §1

AUC(0-8h) [1]: 33.9 µM·h | clearance [2]: 4.3 mL/min/kg | Vd [3]: 0.7 L/kg | bioavailability [4]: 88% | half-life [5]: 7.9 h | half-life [6]: 11.9 h | Vd [7]: 1.8 L/kg | AUC(0-8h) [8]: 19.3 µM·h | Stability [9]: Stable | Tmax [10]: 0.25 h | AUC [11]: 8.5 µM·h | Stability [12]: Stable | Cmax [13]: 1 µM | Cmax [14]: 1.9 µM | half-life [15]: 3 h | bioavailability [16]: 75% | AUC [17]: 5.8 µM·h | AUC [18]: 3.9 µM·h | Tmax [19]: 0.9 h | half-life [20]: 3.2 h | Cmax [21]: 43 µM | AUC [22]: 88 µM·h | clearance [23]: 9.5 mL/min/kg | Vd [24]: 3.5 L/kg | clearance [25]: 8.9 mL/min/kg | clearance [26]: 10.8 mL/min/kg | Stability [27]: Stable | solubility thermodynamic [28]: 280 µg/mL (≈ 629 µM) | bioavailability [29]: 91% | solubility thermodynamic [30]: > 4000 µg/mL | bioavailability [31]: 58% | AUC [32]: 48 µM·h | Cmax [33]: 23.8 µM | Tmax [34]: 0.4 h | Tmax [35]: 0.8 h | AUC [36]: 4.5 µM·h | Vd [37]: 1.3 L/kg
Compound: COC(=O)N(CC(=O)O)Cc1cccc(OCc2nc(-c3ccc(Cl)cc3)oc2C)c1
